Assay results reported in ChEMBL document CHEMBL1155527 (J Med Chem, 2010).
Converted amounts (≈) assume the structure as drawn.

How the values were obtained:
[1] = target: Neuronal acetylcholine receptor subunit alpha-7 (Rattus norvegicus, UniProt Q05941); test: Agonist activity at rat alpha7 nAChR expressed in rat GH4C1 cells assessed as calcium flux by FLIPR; type: functional, cell-based, GH4-C1
Method in brief: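 Cells were loaded 40 min at 37 °C with 4 μM Fluo-4-AM in HBSS-HEPES pH 7.4 with probenecid. FLIPR Ca2+ flux was read for ~10 min after compound addition. MAX-MIN was normalized to positive control and fitted to a variable-slope sigmoid. Triplicate points from a single experiment.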

[2] = Solubility in ammonium acetate buffer at pH 7.4 by pseudothermodynamic equilibrium assay; type: physicochemical
[3] = tested on: CYP3A4; test: Metabolic stability assessed as compound remaining after 1 hr in presence of human CYP3A4; type: ADME; settings: read-out: Stability
[4] = target: CYP2D6 (Homo sapiens, UniProt P10635); test: Inhibition of CYP2D6 at 3 uM by Gentest method; type: ADME
[5] = target: CYP3A4 (Homo sapiens, UniProt P08684); test: Inhibition of CYP3A4 at 3 uM by Gentest method; type: ADME
[6] = target: CYP2C9 (Homo sapiens, UniProt P11712); test: Inhibition of CYP2C9 at 3 uM by Gentest method; type: ADME
[7] = Intrinsic clearance in rat liver microsomes by LC-MS/MS analysis; type: ADME, Microsome
Method in brief: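 Rat liver microsomes (0.633 mg/mL protein in 0.1 M potassium phosphate pH 7.4 with EDTA) were incubated with test compound and NADPH regenerating agent for 15 min at 37 °C, against a time-0 control, in duplicate. Reactions were quenched with cold acetonitrile, centrifuged, and supernatants analyzed by LC-MS.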

[8] = Selectivity ratio of EC50 for human alpha1 nAChR to EC50 for rat alpha7 nAChR
[9] = Selectivity ratio of EC50 for human alpha3 nAChR to EC50 for rat alpha7 nAChR
[10] = target: T1, 5-hydroxytryptamine receptor 3A (Homo sapiens, UniProt P46098); test: Antagonist activity at human 5HT3A receptor expressed in HEK293 cells by FLIPR assay
T1 sequence (P46098 whole entry): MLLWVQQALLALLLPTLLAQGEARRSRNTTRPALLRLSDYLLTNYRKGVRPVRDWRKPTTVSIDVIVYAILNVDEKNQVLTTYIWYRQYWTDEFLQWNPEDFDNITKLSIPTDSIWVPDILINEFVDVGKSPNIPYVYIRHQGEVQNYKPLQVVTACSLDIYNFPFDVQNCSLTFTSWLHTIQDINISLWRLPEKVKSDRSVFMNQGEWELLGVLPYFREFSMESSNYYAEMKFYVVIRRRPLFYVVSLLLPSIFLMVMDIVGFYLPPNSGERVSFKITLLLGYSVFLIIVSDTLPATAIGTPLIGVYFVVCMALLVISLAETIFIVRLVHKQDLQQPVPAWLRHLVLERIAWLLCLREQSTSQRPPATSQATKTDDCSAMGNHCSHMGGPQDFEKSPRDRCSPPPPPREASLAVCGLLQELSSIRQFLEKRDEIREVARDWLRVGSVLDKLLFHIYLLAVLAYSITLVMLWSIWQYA

[11] = target: Neuronal acetylcholine receptor; alpha4/beta2 (Homo sapiens, UniProt P17787+P43681); test: Agonist activity at alpha4beta2 nAChR; type: functional
[12] = target: 5-hydroxytryptamine receptor 4 (Homo sapiens, UniProt Q13639); test: Binding affinity to 5HT4 receptor
Method in brief: (§1)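 Screened at 10 μM in a panel of about 70 receptor binding sites (Novascreen).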

[13] = target: T2, Alpha-2A adrenergic receptor (Homo sapiens, UniProt P08913); test: Binding affinity to adrenergic alpha2A receptor; method in brief: as §1
T2 sequence (P08913 whole entry): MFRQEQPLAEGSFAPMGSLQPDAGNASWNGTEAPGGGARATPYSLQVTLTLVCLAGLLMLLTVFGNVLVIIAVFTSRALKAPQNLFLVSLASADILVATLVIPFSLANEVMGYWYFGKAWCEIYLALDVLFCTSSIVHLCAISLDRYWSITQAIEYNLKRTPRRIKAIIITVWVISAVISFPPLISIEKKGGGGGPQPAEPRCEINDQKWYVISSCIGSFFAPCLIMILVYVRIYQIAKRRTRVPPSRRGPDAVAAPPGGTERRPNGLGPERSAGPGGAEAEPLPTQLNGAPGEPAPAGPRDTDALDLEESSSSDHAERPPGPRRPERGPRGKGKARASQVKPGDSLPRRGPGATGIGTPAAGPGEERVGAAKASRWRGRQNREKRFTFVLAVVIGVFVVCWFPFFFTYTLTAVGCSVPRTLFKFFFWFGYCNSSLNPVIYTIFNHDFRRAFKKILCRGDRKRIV

[14] = target: T3, Alpha-2B adrenergic receptor (Homo sapiens, UniProt P18089); test: Binding affinity to adrenergic alpha2B receptor; method in brief: as §1
T3 sequence (P18089 whole entry): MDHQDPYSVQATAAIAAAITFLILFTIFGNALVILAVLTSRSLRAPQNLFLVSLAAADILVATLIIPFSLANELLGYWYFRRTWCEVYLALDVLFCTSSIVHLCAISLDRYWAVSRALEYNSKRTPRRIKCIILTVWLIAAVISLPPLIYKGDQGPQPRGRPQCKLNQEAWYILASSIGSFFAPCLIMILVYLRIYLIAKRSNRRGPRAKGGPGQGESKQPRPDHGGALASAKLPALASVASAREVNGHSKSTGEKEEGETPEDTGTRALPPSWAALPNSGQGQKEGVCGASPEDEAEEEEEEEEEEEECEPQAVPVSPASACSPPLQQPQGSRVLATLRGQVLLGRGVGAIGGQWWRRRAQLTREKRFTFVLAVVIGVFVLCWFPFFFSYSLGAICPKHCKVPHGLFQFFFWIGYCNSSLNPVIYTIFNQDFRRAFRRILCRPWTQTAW

[15] = tested on: Rattus norvegicus; test: Cmax in Long Evans rat at 3 mg/kg, po; type: ADME, organism-based; set-up: dose 3 mg/kg, route oral; settings: in vivo
Method in brief: (§2)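 Male Long Evans rats (6-8 weeks, 250-550 g) given a single 3 mg/kg oral dose as a solution in 2% Tween, 0.5% methocell in water. Plasma sampled over 6 h. Levels measured by LC-MS/MS after acetonitrile protein precipitation with internal standard; detection limit 1 ng/mL.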

[16] = Tmax in Long Evans rat at 3 mg/kg, po; type: ADME, organism-based; set-up: dose 3 mg/kg, route oral; settings: in vivo; method in brief: as §2
[17] = AUC (last) in Long Evans rat at 3 mg/kg, po; type: ADME, organism-based; set-up: time 0 - last, dose 3 mg/kg, route oral; settings: plasma; method in brief: as §2
[18] = Oral bioavailability in Han Wistar rat assessed as ratio of AUC (0 to infinity) at 10 mg/kg, po normalized to 2 mg/kg, iv; type: ADME, organism-based; settings: in vivo
[19] = Half life in Han Wistar rat at 10 mg/kg, po and 2 mg/kg, iv; type: ADME, organism-based; settings: in vivo
[20] = Ratio of drug level from brain to plasma in Han Wistar rat at 2 mg/kg, po; type: ADME, organism-based; set-up: dose 2 mg/kg, route oral; settings: read-out: BPR
Method in brief: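 Male Han Wistar rats received a single 2 mg/kg po dose. Ratio calculated from brain and plasma AUC0-inf.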

[21] = AUC (0 to infinity) in brain of Han Wistar rat at 2 mg/kg, po; type: ADME, organism-based; set-up: time infinity, dose 2 mg/kg, route oral
[22] = AUC (0 to infinity) in plasma of Han Wistar rat at 2 mg/kg, po; type: ADME, organism-based; set-up: time infinity, dose 2 mg/kg, route oral
[23] = tested on: Rattus norvegicus; test: Inhibition of MK-801-induced cognitive function in po dosed Long Evans rat administered 60 mins prior to MK801 challenge measured after 1 hr by novel object recognition test; type: functional; settings: read-out: MED
Method in brief: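 NOR in rats: vehicle or test compound (0.3-30 mg/kg po) 60 min before the sample trial, and MK-801 (0.03 mg/kg ip) 30 min before. Sample trial was 5 min with two identical objects. Choice trial, 1 h later, was 5 min with one familiar and one novel object. N = 10 per group.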

[24] = tested on: Rattus norvegicus; test: Inhibition of MK-801-induced perceptual processing in po dosed Long Evans rat administered 60 mins prior to MK801 challenge measured after 1 hr by prepulse inhibition test; type: functional; settings: read-out: MED
Method in brief: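 Rat prepulse inhibition: test compound (1-30 mg/kg) given po 60 min and MK-801 (0.085 mg/kg) sc 10 min before testing. After 5 min at 64 dB background, 61 trials were run: 120 dB pulse alone or with a 69/74/79 dB prepulse 100 ms earlier. PPI = 100 - (prepulse/pulse startle × 100). Chronic arm: 3 mg/kg po daily for 14 days.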

Chain of Neuronal acetylcholine receptor subunit alpha-7 (Q05941 whole entry): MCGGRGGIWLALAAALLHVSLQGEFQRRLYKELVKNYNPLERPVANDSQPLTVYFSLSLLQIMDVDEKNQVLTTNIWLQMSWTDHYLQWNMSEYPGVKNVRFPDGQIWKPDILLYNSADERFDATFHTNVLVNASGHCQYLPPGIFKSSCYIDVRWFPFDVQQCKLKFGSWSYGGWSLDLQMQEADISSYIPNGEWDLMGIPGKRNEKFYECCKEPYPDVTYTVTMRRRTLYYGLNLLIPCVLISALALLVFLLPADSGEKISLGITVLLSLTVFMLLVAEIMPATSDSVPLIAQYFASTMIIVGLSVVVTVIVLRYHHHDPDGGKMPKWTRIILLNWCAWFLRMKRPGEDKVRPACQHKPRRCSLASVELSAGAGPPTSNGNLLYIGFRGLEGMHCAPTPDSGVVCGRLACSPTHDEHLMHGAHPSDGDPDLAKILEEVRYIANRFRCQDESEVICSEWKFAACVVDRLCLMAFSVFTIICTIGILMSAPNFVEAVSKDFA
Chain of CYP2C9 (P11712 whole entry): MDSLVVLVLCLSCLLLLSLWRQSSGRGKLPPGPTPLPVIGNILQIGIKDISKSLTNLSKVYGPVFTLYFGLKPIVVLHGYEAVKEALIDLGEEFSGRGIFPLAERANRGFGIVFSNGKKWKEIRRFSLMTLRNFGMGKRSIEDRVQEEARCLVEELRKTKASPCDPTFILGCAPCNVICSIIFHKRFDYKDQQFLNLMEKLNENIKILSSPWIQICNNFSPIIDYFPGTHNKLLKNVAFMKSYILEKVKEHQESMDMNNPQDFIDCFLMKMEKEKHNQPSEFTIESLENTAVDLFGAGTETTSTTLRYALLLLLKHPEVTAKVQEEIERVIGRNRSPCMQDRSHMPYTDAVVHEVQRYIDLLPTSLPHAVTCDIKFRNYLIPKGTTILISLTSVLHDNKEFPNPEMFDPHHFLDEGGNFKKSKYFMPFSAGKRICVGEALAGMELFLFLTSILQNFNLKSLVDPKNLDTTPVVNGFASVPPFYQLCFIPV
Chain of CYP3A4 (Homo sapiens, UniProt P08684) (P08684 whole entry): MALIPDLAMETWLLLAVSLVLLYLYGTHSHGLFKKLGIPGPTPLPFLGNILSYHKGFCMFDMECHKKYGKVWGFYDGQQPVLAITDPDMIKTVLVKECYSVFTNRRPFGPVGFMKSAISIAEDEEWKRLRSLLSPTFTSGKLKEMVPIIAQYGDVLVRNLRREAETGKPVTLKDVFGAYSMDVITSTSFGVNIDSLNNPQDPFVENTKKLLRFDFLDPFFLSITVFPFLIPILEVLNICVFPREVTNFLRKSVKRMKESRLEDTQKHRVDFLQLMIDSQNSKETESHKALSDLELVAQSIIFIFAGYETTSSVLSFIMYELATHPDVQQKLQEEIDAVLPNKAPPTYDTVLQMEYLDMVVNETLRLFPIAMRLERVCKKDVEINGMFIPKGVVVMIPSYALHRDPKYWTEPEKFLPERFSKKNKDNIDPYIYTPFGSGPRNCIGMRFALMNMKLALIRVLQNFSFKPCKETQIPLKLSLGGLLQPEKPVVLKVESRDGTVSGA
Chain of CYP2D6 (P10635 whole entry): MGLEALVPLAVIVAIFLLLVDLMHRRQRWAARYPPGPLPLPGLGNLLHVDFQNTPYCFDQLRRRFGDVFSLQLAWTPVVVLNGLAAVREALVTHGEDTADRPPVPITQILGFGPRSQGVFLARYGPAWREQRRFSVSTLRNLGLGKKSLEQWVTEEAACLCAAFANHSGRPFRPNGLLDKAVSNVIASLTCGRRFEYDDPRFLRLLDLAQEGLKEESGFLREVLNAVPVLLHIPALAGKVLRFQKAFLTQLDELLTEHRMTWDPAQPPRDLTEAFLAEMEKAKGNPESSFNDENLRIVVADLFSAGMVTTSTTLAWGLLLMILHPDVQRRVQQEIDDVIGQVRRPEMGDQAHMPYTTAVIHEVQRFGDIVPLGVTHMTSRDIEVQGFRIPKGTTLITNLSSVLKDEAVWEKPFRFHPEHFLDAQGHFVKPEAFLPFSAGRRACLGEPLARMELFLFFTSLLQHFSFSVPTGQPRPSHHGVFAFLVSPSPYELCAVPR
Chain of Neuronal acetylcholine receptor; alpha4/beta2 (P17787 whole entry): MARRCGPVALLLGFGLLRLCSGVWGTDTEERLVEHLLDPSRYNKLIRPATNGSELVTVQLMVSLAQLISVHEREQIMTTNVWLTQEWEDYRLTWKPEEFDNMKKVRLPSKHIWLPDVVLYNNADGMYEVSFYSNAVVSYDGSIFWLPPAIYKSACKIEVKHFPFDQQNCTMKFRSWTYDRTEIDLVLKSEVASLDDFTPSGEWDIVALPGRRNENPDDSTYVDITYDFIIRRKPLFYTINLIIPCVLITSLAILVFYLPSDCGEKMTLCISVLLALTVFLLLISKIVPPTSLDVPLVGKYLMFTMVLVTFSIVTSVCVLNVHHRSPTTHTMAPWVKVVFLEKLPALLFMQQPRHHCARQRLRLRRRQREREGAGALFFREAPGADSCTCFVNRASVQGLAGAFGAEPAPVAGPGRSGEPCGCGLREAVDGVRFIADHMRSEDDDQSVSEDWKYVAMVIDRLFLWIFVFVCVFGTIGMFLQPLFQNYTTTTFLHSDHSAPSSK
Chain of Neuronal acetylcholine receptor; alpha4/beta2 (P43681 whole entry): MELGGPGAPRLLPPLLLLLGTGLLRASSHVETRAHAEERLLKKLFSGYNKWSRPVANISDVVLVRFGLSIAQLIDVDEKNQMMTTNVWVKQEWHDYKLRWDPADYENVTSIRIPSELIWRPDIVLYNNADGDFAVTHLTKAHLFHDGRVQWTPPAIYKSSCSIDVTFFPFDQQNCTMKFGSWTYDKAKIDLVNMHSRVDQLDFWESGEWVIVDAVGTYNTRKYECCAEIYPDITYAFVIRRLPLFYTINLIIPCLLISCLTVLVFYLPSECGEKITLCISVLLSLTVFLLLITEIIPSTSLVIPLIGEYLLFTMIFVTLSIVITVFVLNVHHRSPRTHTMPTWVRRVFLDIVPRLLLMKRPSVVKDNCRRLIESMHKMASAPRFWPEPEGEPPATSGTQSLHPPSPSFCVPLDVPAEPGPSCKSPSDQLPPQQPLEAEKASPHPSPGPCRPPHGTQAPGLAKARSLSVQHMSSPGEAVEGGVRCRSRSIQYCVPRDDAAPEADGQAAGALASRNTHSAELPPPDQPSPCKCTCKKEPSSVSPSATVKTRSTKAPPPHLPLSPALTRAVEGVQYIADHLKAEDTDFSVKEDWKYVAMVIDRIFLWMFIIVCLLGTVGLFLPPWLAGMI
Chain of 5-hydroxytryptamine receptor 4 (Q13639 whole entry): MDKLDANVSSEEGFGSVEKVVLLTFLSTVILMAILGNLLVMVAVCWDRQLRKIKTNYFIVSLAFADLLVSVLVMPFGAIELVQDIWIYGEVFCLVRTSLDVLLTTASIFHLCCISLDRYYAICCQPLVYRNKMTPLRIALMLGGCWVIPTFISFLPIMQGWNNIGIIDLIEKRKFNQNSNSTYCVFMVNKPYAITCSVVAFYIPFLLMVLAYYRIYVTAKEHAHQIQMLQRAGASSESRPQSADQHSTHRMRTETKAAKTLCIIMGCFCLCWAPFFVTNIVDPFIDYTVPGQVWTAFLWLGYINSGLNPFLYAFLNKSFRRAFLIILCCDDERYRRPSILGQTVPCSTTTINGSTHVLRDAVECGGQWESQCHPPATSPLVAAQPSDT

| SMILES | EC50 [1] | solubility thermodynamic [2] | remaining at 1 h [3] | inhibition at 3 µM [4] | inhibition at 3 µM [5] | inhibition at 3 µM [6] | Ratio EC50 [8] | Ratio EC50 [9] | IC50 [10] | further results |
| --- | --- | --- | --- | --- | --- | --- | --- | --- | --- | --- |
| O=C(NCCCCN1CCCCC1)Nc1ccc(-c2ccccc2)nc1 | 120 nM | 193 µM (≈ 68 µg/mL) | 100% | 6% | -21% | -4% | > 30 | 10.1 | > 30000 nM | microsomal CLint [7]: 18 µL/min/mg |
| COc1ccccc1-c1ccc(NC(=O)NCCCCN2CCCCC2)cc1 | 140 nM | 114 µM (≈ 43.5 µg/mL) | 100% | – | 5% | -2% | 7.7 | 1.1 | 7800 nM | – |
| O=C(NCCCCN1CCCCC1)Nc1ccc(-c2ccccc2F)nc1 | 150 nM | 196 µM (≈ 72.6 µg/mL) | 100% | – | -3% | -10% | > 30 | 5.6 | > 30000 nM | – |
| O=C(NCCCCN1CCCCC1)Nc1ccc(-c2ccccn2)nc1 | 390 nM | 171 µM (≈ 60.4 µg/mL) | 100% | 22% | 0% | -3% | > 30 | 9.88 | > 30000 nM | – |
| O=C(NCCCCN1CCCCC1)Nc1ccc(-c2ccc(F)nc2)nc1 | 530 nM | 205 µM (≈ 76.1 µg/mL) | 100% | 8% | -19% | -10% | > 30 | > 30 | > 30000 nM | – |
| COc1ccccc1-c1ccc(NC(=O)NCCCCN2CCCCC2)cn1 | 230 nM | 174 µM (≈ 66.6 µg/mL) | 88% | 8% | 8% | 6% | > 30 | 3.9 | > 30000 nM | – |
| O=C(NCCCCN1CCCCC1)Nc1ccc(-c2ccc(F)cc2)nc1 | – | 121 µM (≈ 44.8 µg/mL) | 75% | 19% | 0% | -17% | – | – | > 30000 nM | microsomal CLint [7]: < 5 µL/min/mg; IC50 [11]: > 30000 nM; Ki [12]: 6000 nM; IC50 [13]: 7500 nM; IC50 [14]: 35000 nM; Cmax [15]: 40 ng/mL; Tmax [16]: 5.3 h; AUC(0-t) [17]: 318 ng·h/mL; bioavailability [18]: 100%; half-life [19]: 3.5 h; Kp [20]: 0.3; AUC(0-inf) [21]: 215 ng·h/mL; AUC(0-inf) [22]: 768 ng·h/mL; minimal effective dose [23]: 3 mg/kg; minimal effective dose [24]: 3 mg/kg |

More lines, main results first:

| EC50 [1] | solubility thermodynamic [2] | remaining at 1 h [3] | inhibition at 3 µM [4] | inhibition at 3 µM [5] | inhibition at 3 µM [6] | Ratio EC50 [8] | Ratio EC50 [9] | IC50 [10] | SMILES | further results |
| --- | --- | --- | --- | --- | --- | --- | --- | --- | --- | --- |
| 120 nM | – | – | – | – | – | – | – | – | O=C(NCCCCN1CCCCC1)Nc1ccc(-c2cccnc2)cc1 | – |
| 120 nM | 158 µM (≈ 58.5 µg/mL) | 100% | – | -22% | -18% | > 30 | 1.2 | > 30000 nM | O=C(NCCCCN1CCCCC1)Nc1ccc(-c2ccc(F)nc2)cc1 | – |
| 130 nM | 153 µM (≈ 53.9 µg/mL) | 97% | 15% | -2% | 0% | > 30 | 5 | > 30000 nM | O=C(NCCCCN1CCCCC1)Nc1ccc(-c2ccccn2)cc1 | – |
| – | 20 µM (≈ 7.39 µg/mL) | 100% | – | -13% | -16% | 8 | 1.7 | 5800 nM | O=C(NCCCCN1CCCCC1)Nc1ccc(-c2ccc(F)cc2)cc1 | – |
| 890 nM | – | – | – | – | – | – | – | – | O=C(CCCCCN1CCCCC1)Nc1ccc(-c2cccnc2)cc1 | – |
| 130 nM | 95 µM (≈ 35.1 µg/mL) | 88% | – | -17% | -1% | 8.2 | 1.2 | 5700 nM | O=C(NCCCCN1CCCCC1)Nc1ccc(-c2ccccc2F)cc1 | – |
| 350 nM | – | – | – | – | – | – | – | – | O=C(CCCCN1CCCCC1)Nc1ccc(-c2cccnc2)cc1 | – |
| 490 nM | – | – | – | – | – | – | – | – | O=C(NCCCCN1CCOCC1)Nc1ccc(-c2cccnc2)cc1 | – |
| 260 nM | 108 µM (≈ 38 µg/mL) | 100% | – | – | 2% | > 30 | 2.8 | 7900 nM | O=C(NCCCCN1CCCCC1)Nc1ccc(-c2ccccc2)cc1 | – |
